Assay results as given in ChEMBL document CHEMBL1649119, “Daptomycin pharmacokinetics in adult oncology patients with neutropenic fever” (Antimicrob Agents Chemother, 2009).

What was measured:
[1] = Cmax in healthy adult human at 6 mg/kg, iv administered as single dose 30 mins infusion; format: ADME, organism-based; design: dose 6 mg/kg, route intravenous; details: in vivo
[2] = Cmax in adult human subjects at 6 mg/kg, iv administered as single dose 30 mins infusion; format: ADME, organism-based; design: dose 6 mg/kg, route intravenous; details: in vivo
[3] = Cmax in nonobese adult human at 4 mg/kg, iv administered as single dose 30 mins infusion; format: ADME, organism-based; design: dose 4 mg/kg, route intravenous; details: in vivo
[4] = Cmax in moderately obese adult human at 4 mg/kg, iv administered as single dose 30 mins infusion; format: ADME, organism-based; design: dose 4 mg/kg, route intravenous; details: in vivo
[5] = Cmax in old healthy human at 4 mg/kg, iv administered as single dose 30 mins infusion; format: ADME, organism-based; design: dose 4 mg/kg, route intravenous; details: in vivo
[6] = Apparent volume of distribution during terminal phase in healthy human subjects at 12 mg/kg, iv administered as 30 mins infusion every 24 hrs measured on day 4; format: ADME, organism-based; design: dose 12 mg/kg, route intravenous; details: in vivo
[7] = Plasma protein binding in human after 2 hrs; format: ADME, cell-free; details: read-out: PPB (converted)
Method in brief: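 Neutropenic-fever oncology patients received 6 mg/kg IV daptomycin; serum was drawn 0.5, 2 and 8 h after the end of infusion. Free drug was obtained by ultrafiltration (30,000-MW cutoff) and quantified by HPLC against a saline-matrix curve of 0.25–100 μg/ml, with total plasma drug also measured. Percent bound was (total − free)/total × 100; results are given as mean ± SD.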

[8] = Renal clearance in moderately obese adult human at 4 mg/kg, iv administered as single dose 30 mins infusion; format: ADME, organism-based, Kidney; design: dose 4 mg/kg, route intravenous; details: in vivo, read-out: CL_renal (converted)
[9] = AUC (0 to infinity) in adult human subjects at 6 mg/kg, iv administered as single dose 30 mins infusion; format: ADME, organism-based; design: time infinity, dose 6 mg/kg, route intravenous; details: plasma
[10] = AUC (0 to infinity) in healthy adult human at 6 mg/kg, iv administered as single dose 30 mins infusion; format: ADME, organism-based; design: dose 6 mg/kg, route intravenous, time infinity; details: plasma
[11] = AUC (0 to infinity) in nonobese human at 4 mg/kg, iv administered as single dose 30 mins infusion; format: ADME, organism-based; design: time infinity, dose 4 mg/kg, route intravenous; details: plasma
[12] = AUC (0 to infinity) in morbidly obese adult human at 4 mg/kg, iv administered as single dose 30 mins infusion; format: ADME, organism-based; design: time infinity, dose 4 mg/kg, route intravenous; details: plasma
[13] = AUC (0 to infinity) in healthy human subjects at 12 mg/kg, iv administered as 30 mins infusion every 24 hrs measured on day 4; format: ADME, organism-based; design: time infinity, dose 12 mg/kg, route intravenous; details: plasma
[14] = AUC (0 to infinity) in healthy human at 4 mg/kg, iv administered as 30 mins infusion every 24 hrs measured on day 1; format: ADME, organism-based; design: time infinity, dose 4 mg/kg, route intravenous; details: plasma
[15] = Cmax in healthy human subjects at 10 mg/kg, iv administered as 30 mins infusion every 24 hrs measured on day 4; format: ADME, organism-based; design: dose 10 mg/kg, route intravenous; details: in vivo
Homo sapiens [16] = assay: Cmax in healthy human subjects at 6 mg/kg, iv administered as 30 mins infusion every 24 hrs measured on day 4; format: ADME, organism-based; design: dose 6 mg/kg, route intravenous; details: in vivo
[17] = Drug excretion in adult human with hepatic impairment urine assessed as unchanged drug at 6 mg/kg, iv administered as single dose 30 mins infusion; format: ADME, organism-based; design: dose 6 mg/kg, route intravenous; details: read-out: Drug uptake
[18] = Drug excretion in nonobese human at 4 mg/kg, iv administered as single dose 30 mins infusion; format: ADME, organism-based; design: dose 4 mg/kg, route intravenous; details: in vivo, read-out: Drug uptake
[19] = Drug excretion in old healthy human urine assessed as unchanged drug at 4 mg/kg, iv administered as single dose 30 mins infusion; format: ADME, organism-based; design: dose 4 mg/kg, route intravenous; details: read-out: Drug uptake
[20] = Mean residence time in old healthy human at 4 mg/kg, iv administered as single dose 30 mins infusion; format: ADME, organism-based; design: dose 4 mg/kg, route intravenous; details: in vivo
[21] = Mean residence time in young healthy human at 4 mg/kg, iv administered as single dose 30 mins infusion; format: ADME, organism-based; design: dose 4 mg/kg, route intravenous; details: in vivo
[22] = Volume of distribution at steady state in moderately obese adult human at 4 mg/kg, iv administered as single dose 30 mins infusion; format: ADME, organism-based; design: dose 4 mg/kg, route intravenous; details: in vivo, read-out: Vdss
[23] = Clearance in morbidly obese human at 4 mg/kg, iv administered as single dose 30 mins infusion; format: ADME, organism-based; design: dose 4 mg/kg, route intravenous; details: in vivo
[24] = Clearance in old healthy human at 4 mg/kg, iv administered as single dose 30 mins infusion; format: ADME, organism-based; design: dose 4 mg/kg, route intravenous; details: in vivo
Homo sapiens [25] = assay: Unbound clearance in healthy human at 6 mg/kg, iv administered as 30 mins infusion every 24 hrs measured on day 7; format: ADME, organism-based; design: dose 6 mg/kg, route intravenous; details: in vivo
[26] = Clearance in healthy human subjects at 10 mg/kg, iv administered as 30 mins infusion every 24 hrs measured on day 14; format: ADME, organism-based; design: dose 10 mg/kg, route intravenous; details: in vivo
[27] = Half life in healthy human subjects at 6 mg/kg, iv administered as 30 mins infusion every 24 hrs measured on days 1-3; format: ADME, organism-based; design: dose 6 mg/kg, route intravenous; details: in vivo
[28] = Half life in healthy human at 8 mg/kg, iv administered as 30 mins infusion every 24 hrs measured on day 14; format: ADME, organism-based; design: dose 8 mg/kg, route intravenous; details: in vivo
[29] = Half life in healthy human at 4 mg/kg, iv administered as 30 mins infusion every 24 hrs measured on day 1; format: ADME, organism-based; design: dose 4 mg/kg, route intravenous; details: in vivo

CCCCCCCCCC(=O)N[C@@H](Cc1c[nH]c2ccccc12)C(=O)N[C@H](CC(N)=O)C(=O)N[C@@H](CC(=O)O)C(=O)N[C@@H]1C(=O)NCC(=O)N[C@@H](CCCN)C(=O)N[C@@H](CC(=O)O)C(=O)N[C@H](C)C(=O)N[C@@H](CC(=O)O)C(=O)NCC(=O)N[C@H](CO)C(=O)N[C@@H]([C@H](C)CC(=O)O)C(=O)N[C@@H](CC(=O)c2ccccc2N)C(=O)O[C@@H]1C
Cmax [1]: 82 µg/mL
Cmax [2]: 118 µg/mL
Cmax [3]: 46.3 µg/mL
Cmax [4]: 57.8 µg/mL
Cmax [5]: 44 µg/mL
Vd [6]: 0.0976 L/kg
fraction unbound at 2 h [7]: 0.063
CL renal at 0.5 h [8]: 0.156 mL/min/kg
AUC(0-inf) [9]: 928 µg·h/mL
AUC(0-inf) [10]: 598 µg·h/mL
AUC(0-inf) [11]: 419 µg·h/mL
AUC(0-inf) [12]: 548 µg·h/mL
AUC(0-inf) [13]: 1280 µg·h/mL
AUC(0-inf) [14]: 425 µg·h/mL
Cmax [15]: 141 µg/mL
Cmax (Homo sapiens [16]): 93.9 µg/mL
dose excreted at 0.5 h [17]: 49.3%
dose excreted at 0.5 h [18]: 48.6%
dose excreted at 0.5 h [19]: 34.3%
MRT [20]: 15.9 h
MRT [21]: 9.05 h
Vd [22]: 0.15 L/kg
clearance [23]: 0.118 mL/min/kg
clearance [24]: 0.164 mL/min/kg
CL (Homo sapiens [25]): 0.997 mL/min/kg
clearance [26]: 0.125 mL/min/kg
half-life [27]: 7.6 h
half-life [28]: 8.9 h
half-life [29]: 7.4 h
